UPR CHOP act – apoptotic UPR (CHOP) activation | CHO-CHOP luciferase reporter, luminescence; percent of tunicamycin response over DMSO baseline | activation, % at 10 µM | 330,000 tested, 0.34% active;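 active means at 10 µM dose, activation of 40% or more, normalized to positive control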;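 further: 100% = tunicamycin at 10 µg/mL and 0% = DMSO alone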
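Material: CHO-CHOP cells, stable luciferase reporter of PERK-eIF2a-CHOP signalling; quantity: 500 reporter cells seeded per well; buffer or medium: F12 medium containing 10% fetal bovine serum; compound: one dose, 10 µM in 0.5% DMSO; incubation: 6 h compound treatment, 37 °C; measured by: Steady-Glo luciferase luminescence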
PvdQ inh – P. aeruginosa PvdQ acylase inhibition; purified PvdQ acylase, fluorescence plate reader; inhibition, % at 10 µM; 340,000 tested, 0.063% active; in the data active means inhibition above about 30%, passing the limit was not always enough;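 further: 0% = vehicle neutral wells and 100% = reference inhibitor wells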
CHOP inh – blocks CHOP induction under ER stress | AID 2732 | CHO-K1 CHOP-promoter luciferase, tunicamycin-induced, 15-18 h | inhibition, % at 10 µM | 220,000 tested, 3.8% active;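 active means compounds that reduced the stress-induced luciferase reporter signal by more than about 70% of percent inhibition, limit read from the data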;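 further: 0% = tunicamycin plus vehicle and 100% = wells without tunicamycin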
UPR XBP1 act – activators of adaptive arm of unfolded protein response (XBP1); CHO-XBP1 luciferase reporter, IRE1-XBP1 UPR activation, luminescence; percent of tunicamycin response, DMSO as zero; activation, % at 20 µM; 330,000 tested, 0.33% active; AID 463104;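 active means versus positive control, 20 µM dose yields 30% or more activation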;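 further: 100% = tunicamycin at 10 µg/mL and 0% = DMSO only wells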
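Material: CHO cell line with stable XBP1 luciferase reporter; buffer or medium: F12 medium containing 10% fetal bovine serum; compound: single point, 20 µM final compound, 1% DMSO; incubation: 6 h treatment, 37 °C; measured by: glow luminescence from Steady-Glo reagent; evaluation: activation, % of tunicamycin; control set: tunicamycin high, DMSO low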
Starred values were filed as active, the others as inactive; x = no result shown; ! = a repeat was not active. Shown is part of a subset that was picked to be rich in hits.

SMILES | UPR CHOP act | PvdQ inh | CHOP inh | UPR XBP1 act
NC(N)=N/N=C/c1ccc(OCc2ccccc2)cc1 | 5 | -11 | -26 | 3
Oc1nc(Nc2cccc(Cl)c2)sc1/C=C1\C=Nc2ccccc21 | 5 | 8 | 79* | -2
Cc1ccc(NC(=O)c2cc(N(C)C)ccc2[P+](=O)O)cc1 | 2 | -7 | 91* | 1
CCOC(=O)c1c(C)[nH]c(C(=O)CSc2ccc(Cl)cc2)c1C | 3 | -6 | 70* | -1
CC(=O)Nc1cccc(C(=O)/C=C/c2ccc(C)cc2)c1 | 5 | 9 | -39 | 17
O=[N+]([O-])c1ccc(Oc2ncccn2)cc1 | -1 | x | x | 6
Cc1ccc(SCC(=O)NC(=O)NCc2ccccc2)c(C)c1 | -1 | -28 | 81* | 0
O=C(CSc1cccc2cccnc12)N1CCCC1 | -8 | -19 | -8 | 10
CN(C)C(=O)CSc1nnc(Cc2ccccc2)n1CC1CCCO1 (stereo not given) | 0 | -18 | 9 | 1
c1ccc2cc(-c3csnn3)ccc2c1 | 4 | 35* | 4 | 2
O=C1NN(c2ccccc2)C(=O)/C1=C\c1ccccc1 | -1 | 1 | x | -5
CCOC(=O)c1c(C)[nH]c(C)c1S(=O)(=O)N1CCN(c2ccc([N+](=O)[O-])cc2)CC1 | 0 | 11 | x | -1
CN(C)c1ccc(NC(=O)Nc2cccc3ccccc23)cc1 | 5 | 11 | 86* | -2
Cc1cc(C(=O)Nc2c(C)nn(Cc3ccc(F)cc3)c2C)on1 | -2 | 8 | 81* | -1
NS(=O)(=O)c1ccc(NC2=CC(=O)C(=O)c3ccccc32)cc1 | 16 | 1 | x | 10
Cc1cccc(OCc2nc(C#N)c(NCc3ccc4c(c3)OCO4)o2)c1 | 2 | -2 | 57 | 1
Cc1cccc(NC(=O)c2nc[nH]c2C(=O)Nc2cccc(C)c2)c1 | 1 | -12 | 87* | 3
Cc1ccsc1/C=N/NC(=O)Cc1ccc(Cl)cc1 | -1 | -11 | 35 | 0
CCCCCCCC(=O)NNC(=O)c1c(O)c2ccccc2[nH]c1=O | 0 | -10 | 70* | 1
CCn1c(Cc2ccc(OC)cc2)nnc1SCC(=O)Nc1nc2ccccc2s1 | -1 | -7 | 83* | 2
COc1nc(Nc2ccc([N+](=O)[O-])cc2)nc(NC2CCCCC2)n1 | 2 | 2 | 82* | 5
CCCCCC(=O)N/N=C(\C)c1ccccn1 | -1 | -8 | 29 | 1
CC(c1ccco1)N(C(=O)C12CC3(C)CC(C)(CC(C)(C3)C1)C2)c1ccccn1 (stereo not given) | -1 | 7 | 86* | -2
O=C(NCc1ccc2c(c1)OCO2)c1ccc(CS(=O)(=O)c2ccc(Br)cc2)o1 | -1 | -14 | 74* | -6
CC(C)(C)c1csc(NC(=O)c2ccncc2)n1 | 3 | -8 | -3 | -2
SMILES | UPR CHOP act | PvdQ inh | CHOP inh | UPR XBP1 act
CC(C)c1ccc(-c2nn(-c3ccccc3)cc2C2C(C#N)=C(N)OC3=C2C(=O)CC(C)(C)C3)cc1 (stereo not given) | 19 | -14 | 36 | 21
O=C(CSc1nccn1-c1ncc(C(F)(F)F)cc1Cl)c1ccc(Cl)cc1 | 4 | -14 | -18 | 0
CCOC(=O)Cc1ccc(NS(=O)(=O)c2ccc(SC)cc2)cc1 | -2 | -7 | 51 | -4
CCOC(=O)c1ccc(NC(=O)c2ccccc2[N+](=O)[O-])cc1 | 6 | -14 | -13 | -2
S=C(NCc1ccco1)N1CCN(Cc2ccc(Cl)cc2Cl)CC1 | -3 | -2 | 74* | -5
COc1ccc(CNCCC(c2ccc(F)cc2)c2ccc(OC(C)C)cc2)cc1OC (stereo not given) | -1 | -12 | 82* | -1
Oc1ccc(N=Nc2ccc3c(c2)OCCO3)c2cccnc12 | 8 | -11 | 0 | -2
O=C(N/N=C/c1cc(Br)ccc1O)c1ccncc1 | 0 | -15 | 69 | -1
COc1cccc(-c2csc3nnc(SCC(=O)c4ccc(NC(C)=O)cc4)n23)c1 | 1 | -7 | 79* | -1
CSc1ncc(CN2CCc3c([nH]c4ccccc34)C2c2cccc(O)c2)cn1 (stereo not given) | 0 | -10 | 86* | 3
COc1cc(NC(=O)COc2ccc(-n3cnnn3)cc2)cc(OC)c1OC | 1 | -12 | x | -3
CCc1c(C)nc2cc(-c3cc(OC)cc(OC)c3)nn2c1N1CCCC1 | 0 | -13 | 92* | 7
CCCCNC(=O)CSc1nc2ccccc2c(=O)n1Cc1ccc2c(c1)OCO2 | -2 | -2 | 86* | -1
CCOC(=O)c1cc(C(=O)OCC)c2cc(Br)ccc2n1 | -1 | -11 | 88* | -2
Cn1c(C(=O)N2CCCC(C(=O)NCCCSC3CCCCC3)C2)cc2sccc21 (stereo not given) | 1 | 4 | 74* | -3
Cc1ccc(C(=O)/C=C/c2cn(CN3CCN(C)CC3)c3ccccc23)cc1 | 6 | -6 | 82* | 3
Cc1cc(O)c(-c2cc(C(=O)Nc3ccc(S(=O)(=O)N4CCOCC4)cc3)[nH]n2)cc1C | 4 | 0 | 87* | 3
CN(C)S(=O)(=O)c1cccc(NC(=S)N/N=C/c2cc(Br)ccc2O)c1 | -1 | 7 | 72* | 3
O=C(COC(=O)CNS(=O)(=O)c1cccc(F)c1)NCCc1ccccc1 | 2 | -10 | x | -2
Cc1ccc(C(=O)Nc2ccccc2C(=O)NCc2ccccc2)cc1 | 1 | -12 | 80* | 1
COC(=O)c1c(C)[nH]c(C(=O)CSc2nnnn2-c2ccccc2)c1C | -1 | -9 | 77* | 9
Cc1ccc(NC2CCCCC2NS(=O)(=O)c2ccc(Cl)cc2)cc1 (stereo not given) | -1 | -10 | 91* | -3
O=C(N[C@@H](Cc1ccccc1)C(=O)CCl)OCc1ccccc1 | 158* | -8 | -7 | -13
CCNS(=O)(=O)c1ccc(CCC(=O)N2CCN(c3ccccc3F)CC2)cc1 | 0 | -14 | x | -3
COC(=O)CSc1c(-c2ccccc2)c2cc(Cl)ccc2[nH]c1=O | -3 | -16 | 80* | 2
SMILES | UPR CHOP act | PvdQ inh | CHOP inh | UPR XBP1 act
COc1ccccc1NC(=O)c1cc2n(n1)C(C(F)(F)F)CC(c1ccc3c(c1)OCO3)N2 (stereo not given) | -4 | -14 | 88* | -6
N#Cc1nc(-c2ccccc2F)oc1NC1CCCCC1 | 1 | -18 | 80* | 6
Cc1ccc(C)c(OCC(O)CN2CCC(CN3C(=O)c4cccc5cccc(c45)C3=O)CC2)c1 (stereo not given) | 3 | -8 | 76* | -3
Cc1cc(C)nc(SCC(=O)NNS(=O)(=O)c2ccc(C#N)cc2)n1 | 0 | -12 | x | 0
Cc1cccc(OCC(=O)Nc2cc(NC(=O)COc3cccc(C)c3C)cc(C(=O)O)c2)c1C | 1 | -7 | x | -5
Cc1nnc(NC(=O)c2ccc3ccccc3n2)s1 | 7 | -11 | -33 | -5
N#Cc1ccc(-c2nc3cc(Cl)ccc3c(=O)n2O)cc1 | 1 | 0 | x | -5

Bioassay records from PubChem BioAssay.
